Data: ChEMBL document CHEMBL3734675, “Synthesis, antimycobacterial and antibacterial activity of fluoroquinolone derivatives containing an 3-alkoxyimino-4-(cyclopropylanimo)methylpyrrolidine moiety” (2015)
In brackets after ≈: the same amount, converted by molar mass.

How the values were obtained:
Assay type in all cases: functional
Escherichia coli [1] = test: Antibacterial activity against extended-spectrum beta-lactamase producing Escherichia coli 14-1 after 18 to 24 hrs by two-fold serial dilution method
Procedure, shortened: (§1)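 Twofold serial dilution in agar media against Gram-positive and Gram-negative strains. Plates incubated at 35 °C for 18–24 h. MIC read as the lowest compound concentration giving complete inhibition of bacterial growth.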

Klebsiella pneumoniae [2] = test: Antibacterial activity against extended-spectrum beta-lactamase producing Klebsiella pneumoniae 14-17 after 18 to 24 hrs by two-fold serial dilution method; procedure, shortened: as §1
Enterococcus faecium [3] = test: Antibacterial activity against Enterococcus faecium 14-2 after 18 to 24 hrs by two-fold serial dilution method; procedure, shortened: as §1
Enterococcus faecalis [4] = test: Antibacterial activity against Enterococcus faecalis 14-1 after 18 to 24 hrs by two-fold serial dilution method; procedure, shortened: as §1
[5] = tested on: Staphylococcus epidermidis; test: Antibacterial activity against methicillin-resistant Staphylococcus epidermidis 14-37 after 18 to 24 hrs by two-fold serial dilution method
Procedure, shortened: (§2)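 Agar media, standard twofold serial dilution. MIC is the lowest concentration giving complete inhibition of bacterial growth after incubation at 35 °C for 18–24 h. Ciprofloxacin and levofloxacin were run as comparators.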

Staphylococcus aureus [6] = test: Antibacterial activity against methicillin-resistant Staphylococcus aureus 14-4 after 18 to 24 hrs by two-fold serial dilution method; procedure, shortened: as §2
Pseudomonas aeruginosa [7] = test: Antibacterial activity against Pseudomonas aeruginosa ATCC 27853 after 18 to 24 hrs by two-fold serial dilution method; procedure, shortened: as §1
Escherichia coli [8] = test: Antibacterial activity against Escherichia coli ATCC 25922 after 18 to 24 hrs by two-fold serial dilution method; procedure, shortened: as §1
Escherichia coli [9] = test: Antibacterial activity against extended-spectrum beta-lactamase producing Escherichia coli 14-2 after 18 to 24 hrs by two-fold serial dilution method; procedure, shortened: as §1
Klebsiella pneumoniae [10] = test: Antibacterial activity against extended-spectrum beta-lactamase producing Klebsiella pneumoniae 14-19 after 18 to 24 hrs by two-fold serial dilution method; procedure, shortened: as §1
Staphylococcus aureus [11] = test: Antibacterial activity against methicillin-sensitive Staphylococcus aureus 14-4 after 18 to 24 hrs by two-fold serial dilution method; procedure, shortened: as §1
Streptococcus pneumoniae = test: Antibacterial activity against methicillin-resistant Streptococcus pneumoniae ATCC 19615 after 18 to 24 hrs by two-fold serial dilution method; procedure, shortened: as §2
Klebsiella pneumoniae [12] = test: Antibacterial activity against extended-spectrum beta-lactamase producing Klebsiella pneumoniae 14-18 after 18 to 24 hrs by two-fold serial dilution method; procedure, shortened: as §1
Staphylococcus aureus [13] = test: Antibacterial activity against methicillin-sensitive Staphylococcus aureus 14-1 after 18 to 24 hrs by two-fold serial dilution method; procedure, shortened: as §1
Pseudomonas aeruginosa [14] = test: Antibacterial activity against Pseudomonas aeruginosa 14-15 after 18 to 24 hrs by two-fold serial dilution method; procedure, shortened: as §1
Escherichia coli [15] = test: Antibacterial activity against Escherichia coli 14-2 after 18 to 24 hrs by two-fold serial dilution method; procedure, shortened: as §1
[16] = tested on: Staphylococcus epidermidis; test: Antibacterial activity against methicillin-resistant Staphylococcus epidermidis 14-21 after 18 to 24 hrs by two-fold serial dilution method; procedure, shortened: as §2
Escherichia coli [17] = test: Antibacterial activity against Escherichia coli 14-1 after 18 to 24 hrs by two-fold serial dilution method; procedure, shortened: as §1
Pseudomonas aeruginosa [18] = test: Antibacterial activity against Pseudomonas aeruginosa 14-16 after 18 to 24 hrs by two-fold serial dilution method; procedure, shortened: as §1
[19] = tested on: Staphylococcus epidermidis; test: Antibacterial activity against methicillin-sensitive Staphylococcus epidermidis 14-2 after 18 to 24 hrs by two-fold serial dilution method; procedure, shortened: as §1
Enterococcus faecium [20] = test: Antibacterial activity against Enterococcus faecium 14-5 after 18 to 24 hrs by two-fold serial dilution method; procedure, shortened: as §1
Klebsiella pneumoniae [21] = test: Antibacterial activity against Klebsiella pneumoniae 14-2 after 18 to 24 hrs by two-fold serial dilution method; procedure, shortened: as §1
Staphylococcus aureus [22] = test: Antibacterial activity against Staphylococcus aureus CMCC 26003 after 18 to 24 hrs by two-fold serial dilution method; procedure, shortened: as §1
[23] = tested on: Staphylococcus epidermidis; test: Antibacterial activity against methicillin-resistant Staphylococcus epidermidis 14-39 after 18 to 24 hrs by two-fold serial dilution method; procedure, shortened: as §2
Pseudomonas aeruginosa [24] = test: Antibacterial activity against Pseudomonas aeruginosa 14-9 after 18 to 24 hrs by two-fold serial dilution method; procedure, shortened: as §1
Staphylococcus aureus [25] = test: Antibacterial activity against methicillin-resistant Staphylococcus aureus 14-5 after 18 to 24 hrs by two-fold serial dilution method; procedure, shortened: as §2
Klebsiella pneumoniae [26] = test: Antibacterial activity against Klebsiella pneumoniae 14-4 after 18 to 24 hrs by two-fold serial dilution method; procedure, shortened: as §1
Enterococcus faecium [27] = test: Antibacterial activity against Enterococcus faecium 14-6 after 18 to 24 hrs by two-fold serial dilution method; procedure, shortened: as §1
Staphylococcus aureus [28] = test: Antibacterial activity against methicillin-sensitive Staphylococcus aureus 14-3 after 18 to 24 hrs by two-fold serial dilution method; procedure, shortened: as §1
Klebsiella pneumoniae [29] = test: Antibacterial activity against Klebsiella pneumoniae 14-3 after 18 to 24 hrs by two-fold serial dilution method; procedure, shortened: as §1
[30] = tested on: Staphylococcus epidermidis; test: Antibacterial activity against methicillin-resistant Staphylococcus epidermidis 14-22 after 18 to 24 hrs by two-fold serial dilution method; procedure, shortened: as §2
Klebsiella pneumoniae [31] = test: Antibacterial activity against Klebsiella pneumoniae 14-1 after 18 to 24 hrs by two-fold serial dilution method; procedure, shortened: as §1
Enterococcus faecalis [32] = test: Antibacterial activity against Enterococcus faecalis 14-2 after 18 to 24 hrs by two-fold serial dilution method; procedure, shortened: as §1
Pseudomonas aeruginosa [33] = test: Antibacterial activity against Pseudomonas aeruginosa 14-14 after 18 to 24 hrs by two-fold serial dilution method; procedure, shortened: as §1

For `C[C@H]1COc2c(N3C/C(=N/OCc4ccccc4)C(CNC4CC4)C3)c(F)cc3c(=O)c(C(=O)O)cn1c23` (stereo not given in full), the MIC (Escherichia coli [1]) was 2 µg/mL (≈ 3.84 µM), the MIC (Klebsiella pneumoniae [2]) was 32 µg/mL (≈ 61.5 µM) and the MIC (Enterococcus faecium [3]) was 4 µg/mL (≈ 7.68 µM). The MIC (Enterococcus faecalis [4]) was 16 µg/mL (≈ 30.7 µM), the MIC [5] was 2 µg/mL (≈ 3.84 µM) and the MIC (Staphylococcus aureus [6]) was 4 µg/mL (≈ 7.68 µM). For the same compound, the MIC (Pseudomonas aeruginosa [7]) was 32 µg/mL (≈ 61.5 µM), the MIC (Escherichia coli [8]) was 1 µg/mL (≈ 1.92 µM) and the MIC (Escherichia coli [9]) was greater than 64 µg/mL. For the same compound, the MIC (Klebsiella pneumoniae [10]) was 64 µg/mL (≈ 123 µM), the MIC (Staphylococcus aureus [11]) was 0.06 µg/mL (≈ 0.115 µM) and the MIC (Streptococcus pneumoniae) was 0.125 µg/mL (≈ 0.24 µM). The MIC (Klebsiella pneumoniae [12]) was 32 µg/mL (≈ 61.5 µM), the MIC (Staphylococcus aureus [13]) was 2 µg/mL (≈ 3.84 µM) and the MIC (Pseudomonas aeruginosa [14]) was 64 µg/mL (≈ 123 µM). It also gave an MIC (Escherichia coli [15]) greater than 64 µg/mL, an MIC [16] of 8 µg/mL (≈ 15.4 µM) and an MIC (Escherichia coli [17]) greater than 64 µg/mL. It also gave an MIC (Pseudomonas aeruginosa [18]) of 32 µg/mL (≈ 61.5 µM), an MIC [19] of 8 µg/mL (≈ 15.4 µM) and an MIC (Enterococcus faecium [20]) of 8 µg/mL (≈ 15.4 µM). It also gave an MIC (Klebsiella pneumoniae [21]) of 64 µg/mL (≈ 123 µM), an MIC (Staphylococcus aureus [22]) of less than 0.008 µg/mL and an MIC [23] of 4 µg/mL (≈ 7.68 µM). The MIC (Pseudomonas aeruginosa [24]) was 16 µg/mL (≈ 30.7 µM), the MIC (Staphylococcus aureus [25]) was 4 µg/mL (≈ 7.68 µM) and the MIC (Klebsiella pneumoniae [26]) was 64 µg/mL (≈ 123 µM). The MIC (Enterococcus faecium [27]) was 16 µg/mL (≈ 30.7 µM), the MIC (Staphylococcus aureus [28]) was 0.125 µg/mL (≈ 0.24 µM) and the MIC (Klebsiella pneumoniae [29]) was 64 µg/mL (≈ 123 µM). For the same compound, the MIC [30] was 4 µg/mL (≈ 7.68 µM), the MIC (Klebsiella pneumoniae [31]) was 32 µg/mL (≈ 61.5 µM) and the MIC (Enterococcus faecalis [32]) was 0.5 µg/mL (≈ 0.961 µM). It also gave an MIC (Pseudomonas aeruginosa [33]) of 64 µg/mL (≈ 123 µM).
For `O=C(O)c1cn(C2CC2)c2cc(N3CCNCC3)c(F)cc2c1=O` [CIPROFLOXACIN], the MIC (Klebsiella pneumoniae [2]) was 0.5 µg/mL (≈ 1.51 µM), the MIC (Enterococcus faecium [3]) was 32 µg/mL (≈ 96.6 µM) and the MIC (Enterococcus faecalis [4]) was 64 µg/mL (≈ 193 µM). It also gave an MIC [5] of 128 µg/mL (≈ 386 µM), an MIC (Staphylococcus aureus [6]) greater than 128 µg/mL and an MIC (Escherichia coli [8]) of less than 0.008 µg/mL. For the same compound, the MIC (Klebsiella pneumoniae [10]) was 64 µg/mL (≈ 193 µM), the MIC (Staphylococcus aureus [11]) was 0.5 µg/mL (≈ 1.51 µM) and the MIC (Streptococcus pneumoniae) was 2 µg/mL (≈ 6.04 µM). It also gave an MIC (Klebsiella pneumoniae [12]) of 0.5 µg/mL (≈ 1.51 µM), an MIC (Staphylococcus aureus [13]) of 32 µg/mL (≈ 96.6 µM) and an MIC (Pseudomonas aeruginosa [14]) of 1 µg/mL (≈ 3.02 µM). It also gave an MIC [16] of 64 µg/mL (≈ 193 µM), an MIC (Pseudomonas aeruginosa [18]) of 1 µg/mL (≈ 3.02 µM) and an MIC [19] greater than 128 µg/mL. It also gave an MIC (Enterococcus faecium [20]) of 128 µg/mL (≈ 386 µM), an MIC (Klebsiella pneumoniae [21]) of 16 µg/mL (≈ 48.3 µM) and an MIC (Staphylococcus aureus [22]) of 0.5 µg/mL (≈ 1.51 µM). For the same compound, the MIC [23] was 128 µg/mL (≈ 386 µM), the MIC (Klebsiella pneumoniae [26]) was 32 µg/mL (≈ 96.6 µM) and the MIC (Enterococcus faecium [27]) was greater than 128 µg/mL. For the same compound, the MIC (Klebsiella pneumoniae [29]) was greater than 128 µg/mL, the MIC [30] was 128 µg/mL (≈ 386 µM) and the MIC (Klebsiella pneumoniae [31]) was 32 µg/mL (≈ 96.6 µM). The MIC (Enterococcus faecalis [32]) was 1 µg/mL (≈ 3.02 µM) and the MIC (Pseudomonas aeruginosa [33]) was 1 µg/mL (≈ 3.02 µM).
